A short description of assay [1]: inhibitors of TNFa-induced NFkB p65 translocation, primary screen, imaging, HUVEC, MLSMR starter and 10KST1 sets (AID 438;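 active means inhibition above 20% together with a positive visual image hit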;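 further: compound added about 3h40 before a 20 min TNFalpha stimulation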;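 on inhibition: signal is the nuclear over cytoplasmic p65 intensity ratio per well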). The conditions noted are these: HUVEC TNFa-induced p65 nuclear translocation; cell count: measured here: nuclei count (cytotoxicity indicator), at 2.08 µM; inhibition: at 2 µM, stronger effect = higher value, 0% TNFa-plus-vehicle, 100% no-TNFa wells.
Assay [2] in a line: reduction of polyQ htt aggregates in cells – imaging, exon1htt(103Q)mCFP cells, high-content imaging, primary screen (AID 483;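 active means visual image review flags a hit and inhibition of aggregation exceeds 20%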;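 further: compound exposure lasted 3 days before fixation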;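 on nuclei count: percent of the per-plate median nuclei count of sample wells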). The conditions noted are these: exon1htt(103Q)mCFP cell line, aggregate imaging, at 2 µM; inhibition of aggregation: stronger effect = higher value; nuclei count: measured here: cell count, toxicity.
A short description of assay [3]: endothelial E-selectin expression blockers – imaging, HUVEC, immunofluorescence, MLSMR starter and 10KST1 sets, primary screen (AID 487;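 active means visually confirmed hit in the image check and inhibition above 20%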;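 on inhibition: signal is fraction of cell area covered by stained E-selectin grains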;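 on nuclei count: 100% = median nuclei count of all wells on the same plate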). Particulars: HUVEC TNFalpha-induced E-selectin immunofluorescence imaging, at 2 µM; inhibition: stronger effect = higher value; nuclei count: measured here: cell number, toxicity.
Assay [4] has as its target Voltage-gated potassium channel subunit beta-2 (Rattus norvegicus) (UniProt P62483). Description: inhibitors of rat Kvbeta2 reductase activity – biochemical, NADPH fluorescence, primary screen (AID 622;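 active means fluorescence slope higher than the sample average by over 3 SD, cut at about -0.22 in these data, passing the limit was not always enough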;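 further: slope of raw intensity against log time taken from 70 to 1610 s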). The conditions noted are these: recombinant KvBeta, 4-cyanobenzaldehyde reduction, at 10 µM, stronger effect = higher value.
Assay [5] has the same target. Description: enhancers of rat Kvbeta2 NADPH turnover – biochemical, NADPH fluorescence, primary screen (AID 623;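 active means NADPH fluorescence slope more negative than the mean of all samples by about 3 SD, 99.7% confidence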;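 further: fluorescence intensity change per second fitted from 20 to 320 s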). The conditions noted are these: Recombinant KvBeta, NADPH fluorescence decrease slope, 10 min; at 10 µM; stronger effect = lower value.
For assay [6], the target named is Muscarinic acetylcholine receptor M4 (Homo sapiens) (UniProt P08173). Description: M4-linked GIRK flux change, two-sided – cell-based, HEK293 M4/GIRK, thallium flux, BTC-AM, M4 allosteric agonist project, primary screen (AID 625;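 active means fluorescence slope after compound addition differing from the mean of all tested samples at 99.7% confidence, mostly higher but some lower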;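 further: thallium influx through GIRK channels coupled to M4 in HEK293 cells with BTC-AM dye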). Particulars: at 10 µM, actives lie on both sides. Put shortly: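 Material: HEK293 cells with M4 receptor and GIRK channels; Times: cells overnight at 37 °C, BTC-AM loading 1 h, reads 2 min total; Technique: kinetic BTC-AM fluorescence sampled at 1 Hz, 10 s pre-addition baseline; Read-out basis: slope over 15–24 s of trace normalized to starting intensity; Controls: carbachol positive, DMSO negative.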
Chain of Muscarinic acetylcholine receptor M4 (Homo sapiens) (P08173 whole entry, looked up): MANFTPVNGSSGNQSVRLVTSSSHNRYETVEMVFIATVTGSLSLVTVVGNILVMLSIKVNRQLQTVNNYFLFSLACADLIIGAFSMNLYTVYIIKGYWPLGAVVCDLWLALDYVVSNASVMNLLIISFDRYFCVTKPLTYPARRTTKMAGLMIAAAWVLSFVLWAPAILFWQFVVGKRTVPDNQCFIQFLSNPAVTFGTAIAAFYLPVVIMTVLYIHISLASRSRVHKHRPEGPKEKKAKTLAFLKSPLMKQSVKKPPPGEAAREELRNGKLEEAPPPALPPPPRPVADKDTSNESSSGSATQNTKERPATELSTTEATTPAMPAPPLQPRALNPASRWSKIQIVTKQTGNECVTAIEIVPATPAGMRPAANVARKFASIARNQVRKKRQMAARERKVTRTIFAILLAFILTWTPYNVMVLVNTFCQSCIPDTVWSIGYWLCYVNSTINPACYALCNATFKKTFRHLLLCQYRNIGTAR

Assay [7] in a line: blockers of RIG-like receptor reporter activation – cell-based, Sendai virus stimulus, luciferase, 10K MLSCN set, TLR/RLR signaling modifier project, primary screen (AID 602276;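 active means inhibition at or above 50% at 10 µM; inactive means inhibition below 50%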;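 further: firefly luciferase from ISG56 promoter only with Renilla not read in this screen; 0% = Sendai virus plus DMSO and 100% = medium plus DMSO without virus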). The conditions noted are these: HEK293 RL24 IRF3 luciferase reporter, at 10 µM, stronger effect = higher value. Background: In a reporter assay the amount or activity of a reporter protein is the signal.
Assay [8] is described as follows: TLR3 IRF3 reporter activation blockers – cell-based, poly I:C stimulus, luciferase, 10K MLSCN set, primary screen (AID 602277). Particulars: HEK293-TLR3 RL24 IRF3 luciferase reporter, at 10 µM, stronger effect = higher value.

Calls of active or inactive are those of the source.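 How the source made its calls, unless noted: active means inhibition of the reporter signal at or above 50%; inactive means inhibition below 50%.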

By inhibition is commonly meant the relative decrease from the control value, in per cent.

Chain of Voltage-gated potassium channel subunit beta-2 (Rattus norvegicus) (P62483 whole entry, looked up): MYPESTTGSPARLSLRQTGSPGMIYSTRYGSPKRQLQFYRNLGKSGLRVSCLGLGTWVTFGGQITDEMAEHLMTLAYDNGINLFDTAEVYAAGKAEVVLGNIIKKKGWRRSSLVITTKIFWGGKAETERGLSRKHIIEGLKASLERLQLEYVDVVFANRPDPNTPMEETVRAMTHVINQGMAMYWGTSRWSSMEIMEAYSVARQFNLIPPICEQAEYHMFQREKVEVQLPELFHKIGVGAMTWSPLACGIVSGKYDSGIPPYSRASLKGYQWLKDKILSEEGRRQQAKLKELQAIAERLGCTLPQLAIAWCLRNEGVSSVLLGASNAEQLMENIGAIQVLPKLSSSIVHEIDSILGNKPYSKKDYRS

Take `CC(C(=O)Nc1ccccc1-c1ccccc1)N1CCN(C(=O)c2ccco2)CC1` (stereo not drawn): the cell count in assay [1] was 546. The inhibition in assay [1] was -11.2% (inactive); in assay [3] it was -63.4% (inactive); in assay [7], 19.8% (inactive); in assay [8] it was 33.6% (inactive). The inhibition of aggregation in assay [2] was 14% (inactive). Besides, the nuclei count came to 75% in assay [2] and 97.9% in assay [3]. Further, the fluorescence slope in assay [4] is -0.395 (inactive); in assay [6], 0.00807 (inactive). Besides, in assay [5], the NADPH fluorescence slope was 1.3e-05 (inactive).
For `Cc1cnc(C(=O)Nc2ccc(N3CCOCC3)cc2)cn1`, in assay [1], the cell count came to 392. The inhibition in assay [1] was 3% (inactive); in assay [3], 4.5% (inactive); in assay [7] it was -19.8% (inactive); in assay [8] it was -62% (inactive). Besides, the inhibition of aggregation in assay [2] was -7.7% (inactive). In addition, the nuclei count in assay [2] stood at 117%; in assay [3] it was 101%. The fluorescence slope in assay [4] was -0.524 (inactive); in assay [6], 0.00612 (inactive). For the same molecule, in assay [5], the NADPH fluorescence slope was -2.8e-05 (inactive).
With `CCOCCCNC(=O)c1c[nH]c2ccc(S(=O)(=O)Nc3cccc(OC)c3)cc2c1=O`, the cell count in assay [1] amounted to 337. The inhibition in assay [1] is -3.1% (inactive); in assay [3], -85.4% (inactive); in assay [7], 0.375% (inactive); in assay [8], 0.559% (inactive). For the same molecule, in assay [2], the inhibition of aggregation was -12.3% (inactive). The nuclei count was 99.2% in assay [2] and 105% in assay [3]. The fluorescence slope in assay [4] is -0.599 (inactive); in assay [6], 0.00605 (inactive). Also, in assay [5], the NADPH fluorescence slope is -3.6e-05 (inactive).
Turning to `O=C(Nc1ccc(CN2CCOCC2)cc1)c1cc2ccccc2oc1=O`, the cell count in assay [1] was 426. The inhibition in assay [1] is 3.6% (inactive); in assay [3], -218% (inactive); in assay [7] it was 0.662% (inactive); in assay [8], 29.5% (inactive). The inhibition of aggregation in assay [2] is -12.6% (inactive). Moreover, the nuclei count worked out at 118% in assay [2] and 146% in assay [3]. The fluorescence slope is -0.53 (inactive) in assay [4] and 0.00463 (inactive) in assay [6]. In assay [5], the NADPH fluorescence slope is -7.9e-05 (inactive).
For `Cc1noc(C)c1CSc1nnc(-c2ccncc2)n1-c1cccc(Cl)c1C`, the cell count in assay [1] was determined as 344. Besides, the inhibition was -2.1% (inactive) in assay [1], 51.9% (inactive) in assay [3], 10.2% (inactive) in assay [7] and 34.9% (inactive) in assay [8]. Also, in assay [2], the inhibition of aggregation is -9% (inactive). In addition, the nuclei count in assay [2] was 107%; in assay [3], 74.2%. The results for the fluorescence slope in assay [4] and in assay [6] were -0.482 (inactive) and 0.00492 (inactive), respectively. In addition, the NADPH fluorescence slope in assay [5] was 5.5e-05 (inactive).
Take `CC(=O)c1cc(C#N)c(SCC(=O)OC(C)C)nc1C`: the cell count in assay [1] was 464. Further, the inhibition in assay [1] is -5.3% (inactive); in assay [3] it was -22.4% (inactive); in assay [7], 9.07% (inactive); in assay [8] it was -11% (inactive). For the same molecule, the inhibition of aggregation in assay [2] is -14.7% (inactive). The nuclei count is 118% in assay [2] and 121% in assay [3]. For the same molecule, the fluorescence slope in assay [4] is -0.26 (inactive); in assay [6], 0.00594 (inactive). Also, in assay [5], the NADPH fluorescence slope is -2.7e-05 (inactive).
Take `COc1cc(NC(=O)C2CC(c3cccc(OC)c3OC)=NO2)cc(OC)c1OC` (stereo not drawn): the cell count in assay [1] stood at 711. Further, the inhibition in assay [1] is -12.2% (inactive); in assay [3], -176% (inactive); in assay [7] it was 17.4% (inactive); in assay [8], -1.09% (inactive). For the same molecule, the inhibition of aggregation in assay [2] was -18.4% (inactive). The figures for the nuclei count in assay [2] and in assay [3] were 76.9% and 104%, respectively. The values for the fluorescence slope in assay [4] and in assay [6] were -0.573 (inactive) and 0.0048 (inactive), respectively. Further, the NADPH fluorescence slope in assay [5] is 2.2e-05 (inactive).
In the case of `CCOc1cc(N2CCOCC2)c(OCC)cc1NC(=O)CSc1cccc[n+]1[O-]`, in assay [1], the cell count came to 506. In addition, the inhibition was 10.6% (inactive) in assay [1], -56.8% (inactive) in assay [3], 15.1% (inactive) in assay [7] and 18.2% (inactive) in assay [8]. Besides, the inhibition of aggregation in assay [2] is 2.4% (inactive). Besides, the nuclei count in assay [2] is 109%; in assay [3] it was 115%. Besides, the results for the fluorescence slope in assay [4] and in assay [6] were -0.506 (inactive) and 0.00543 (inactive), respectively. Also, the NADPH fluorescence slope in assay [5] is -0.000267 (inactive).
In the case of `Cc1cccn2c(=O)c3cc(C#N)c(=NC(=O)c4ccncc4)n(Cc4ccco4)c3nc12`, in assay [1], the cell count amounted to 386. Also, the inhibition in assay [1] was -1% (inactive); in assay [3], -36.9% (inactive); in assay [7] it was 10.3% (inactive); in assay [8] it was 19.4% (inactive). In addition, in assay [2], the inhibition of aggregation is 5% (inactive). For the same molecule, the figures for the nuclei count in assay [2] and in assay [3] were 99.9% and 114%, respectively. Moreover, the fluorescence slope in assay [4] is -0.535 (inactive); in assay [6], 0.00818 (inactive). Also, the NADPH fluorescence slope in assay [5] is -1.2e-05 (inactive).
For `O=C(Nc1cccc(NC(=O)c2cccnc2)c1)c1cccnc1`, the cell count in assay [1] stood at 515. Also, the inhibition is -3.3% (inactive) in assay [1], 2.1% (inactive) in assay [3], 15.2% (inactive) in assay [7] and 11% (inactive) in assay [8]. Besides, in assay [2], the inhibition of aggregation was -15.9% (inactive). The nuclei count in assay [2] stood at 96.4%; in assay [3], 103%. Further, the results for the fluorescence slope in assay [4] and in assay [6] were -0.271 (inactive) and 0.0055 (inactive), respectively. Besides, the NADPH fluorescence slope in assay [5] was -1.6e-05 (inactive).
For `Cc1nc2ccccn2c1P(=O)(N1CCCCC1)N1CCCCC1`, in assay [1], the cell count was 666. Further, the inhibition in assay [1] was -11.7% (inactive); in assay [3], -64.2% (inactive); in assay [7], 20.1% (inactive); in assay [8], 20.6% (inactive). The inhibition of aggregation in assay [2] is -0.1% (inactive). Moreover, the nuclei count amounted to 77% in assay [2] and 108% in assay [3]. The fluorescence slope in assay [4] is -0.526 (inactive); in assay [6], 0.00464 (inactive). In addition, the NADPH fluorescence slope in assay [5] was -1.7e-06 (inactive).
Take `O=C(Cn1nnc(-c2cccs2)n1)OC1CCCCC1`: in assay [1], the cell count is 298. Moreover, the inhibition in assay [1] is -4.7% (inactive); in assay [3], -108% (inactive); in assay [7], 11.6% (inactive); in assay [8] it was 5.67% (inactive). Moreover, the inhibition of aggregation in assay [2] is -0.1% (inactive). Also, the nuclei count in assay [2] amounted to 98.6%; in assay [3] it was 108%. Besides, the results for the fluorescence slope in assay [4] and in assay [6] were -0.547 (inactive) and 0.00395 (inactive), respectively. Also, in assay [5], the NADPH fluorescence slope was -9.5e-06 (inactive).
Consider `O=C1CN(C(=O)CN2CCCC2)C(c2ccccc2)c2cc(Br)ccc2N1` (stereo not drawn), for which the cell count in assay [1] was 393. The inhibition is -1.2% (inactive) in assay [1], -23.4% (inactive) in assay [3], -0.203% (inactive) in assay [7] and 21.9% (inactive) in assay [8]. In assay [2], the inhibition of aggregation is -15.4% (inactive). The nuclei count was 83.1% in assay [2] and 123% in assay [3]. Also, the values for the fluorescence slope in assay [4] and in assay [6] were -0.512 (inactive) and 0.00427 (inactive), respectively. In assay [5], the NADPH fluorescence slope was -6.6e-05 (inactive).
